Legend:
Oryctolagus cuniculus [1] = test: Biodistribution pattern of [123I]- ligand was evaluated in fat of anesthetized rabbit after Intravenous injection of 50 uCi after 2 hr; format: ADME, organism-based, Adipose tissue; settings: in vivo
Procedure, shortened: (§1)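 Male New Zealand white rabbits, 2.5–3.5 kg, anesthetized with 5 mg/kg xylazine plus 30 mg/kg ketamine im. Each received 50 uCi radioligand (specific activity > 5000 Ci/mmol) iv via ear vein. Animals were killed with 200 mg/kg pentobarbital im at the set time. Blood was drawn by intracardiac puncture and organs weighed. Gamma counting was decay-corrected, expressed as %ID x kg body weight/g tissue, mean ± SEM, n = 3/time point.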

Oryctolagus cuniculus [2] = test: Cerebral biodistribution pattern of [123I]- ligand was evaluated in hypothalamus of anesthetized rabbit after Intravenous injection of 50 uCi after 24 hr; format: ADME, organism-based; settings: in vivo
Procedure, shortened: (§2)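 Male New Zealand white rabbits (2.5–3.5 kg), anesthetized with xylazine 5 mg/kg plus ketamine 30 mg/kg im, given 50 µCi radioligand (specific activity >5000 Ci/mmol) iv via ear vein. Euthanized at set times by pentobarbital 200 mg/kg im, n = 3/time point. Organs removed and weighed, gamma-counted, decay/weight corrected; expressed as % ID x kg body weight/g tissue, mean ± SEM.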

Oryctolagus cuniculus [3] = test: Biodistribution pattern of [123I]- ligand was evaluated in lung of anesthetized rabbit after Intravenous injection of 50 uCi after 30 min; format: ADME, organism-based; settings: in vivo, 0.5 h; procedure, shortened: as §1
Oryctolagus cuniculus [4] = test: Biodistribution pattern of [123I]- ligand was evaluated in left ventricular muscle of anesthetized rabbit after Intravenous injection of 50 uCi after 2 hr; format: ADME, organism-based, Muscle tissue; settings: in vivo; procedure, shortened: as §1
Oryctolagus cuniculus [5] = test: Cerebral biodistribution pattern of [123I]- ligand was evaluated in hypothalamus of anesthetized rabbit after Intravenous injection of 50 uCi after 2 hr; format: ADME, organism-based; settings: in vivo; procedure, shortened: as §2
Oryctolagus cuniculus [6] = test: Biodistribution pattern of [123I]- ligand was evaluated in lung of anesthetized rabbit after Intravenous injection of 50 uCi after 1 hr; format: ADME, organism-based; settings: in vivo; procedure, shortened: as §1
Oryctolagus cuniculus [7] = test: Biodistribution pattern of [123I]- ligand was evaluated in muscle of anesthetized rabbit after Intravenous injection of 50 uCi after 24 hr; format: ADME, organism-based, Muscle tissue; settings: in vivo; procedure, shortened: as §1
Oryctolagus cuniculus [8] = test: Biodistribution pattern of [123I]- ligand was evaluated in right atrial muscle of anesthetized rabbit after Intravenous injection of 50 uCi after 1 hr; format: ADME, organism-based, Muscle tissue; settings: in vivo; procedure, shortened: as §2
Oryctolagus cuniculus [9] = test: Biodistribution pattern of [123I]- ligand was evaluated in spleen of anesthetized rabbit after Intravenous injection of 50 uCi after 6 hr; format: ADME, organism-based; settings: in vivo; procedure, shortened: as §2
Oryctolagus cuniculus [10] = test: Cerebral biodistribution pattern of [123I]- ligand was evaluated in frontal cortex of anesthetized rabbit after Intravenous injection of 50 uCi after 4 hr; format: ADME, organism-based; settings: in vivo; procedure, shortened: as §2
Oryctolagus cuniculus [11] = test: Biodistribution pattern of [123I]- ligand was evaluated in blood of anesthetized rabbit after Intravenous injection of 50 uCi after 4 hr; format: ADME, organism-based; settings: in vivo; procedure, shortened: as §1
Oryctolagus cuniculus [12] = test: Cerebral biodistribution pattern of [123I]- ligand was evaluated in frontal cortex of anesthetized rabbit after Intravenous injection of 50 uCi after 6 hr; format: ADME, organism-based; settings: in vivo; procedure, shortened: as §2
Oryctolagus cuniculus [13] = test: Biodistribution pattern of [123I]- ligand was evaluated in liver of anesthetized rabbit after Intravenous injection of 50 uCi after 30 min; format: ADME, organism-based; settings: in vivo, 0.5 h; procedure, shortened: as §1
Oryctolagus cuniculus [14] = test: Cerebral biodistribution pattern of [123I]- ligand was evaluated in pituitary gland of anesthetized rabbit after Intravenous injection of 50 uCi after 24 hr; format: ADME, organism-based; settings: in vivo; procedure, shortened: as §2
Oryctolagus cuniculus [15] = test: Biodistribution pattern of [123I]- ligand was evaluated in right ventricular muscle of anesthetized rabbit after Intravenous injection of 50 uCi after 6 hr; format: ADME, organism-based, Muscle tissue; settings: in vivo; procedure, shortened: as §2
Oryctolagus cuniculus [16] = test: Biodistribution pattern of [123I]- ligand was evaluated in spleen of anesthetized rabbit after Intravenous injection of 50 uCi after 24 hr; format: ADME, organism-based; settings: in vivo; procedure, shortened: as §2
Oryctolagus cuniculus [17] = test: Cerebral biodistribution pattern of [123I]- ligand was evaluated in frontal cortex of anesthetized rabbit after Intravenous injection of 50 uCi after 5 min; format: ADME, organism-based; settings: in vivo; procedure, shortened: as §2
Oryctolagus cuniculus [18] = test: Biodistribution pattern of [123I]- ligand was evaluated in liver of anesthetized rabbit after Intravenous injection of 50 uCi after 4 hr; format: ADME, organism-based; settings: in vivo; procedure, shortened: as §1
Oryctolagus cuniculus [19] = test: Biodistribution pattern of [123I]- ligand was evaluated in left atrial muscle of anesthetized rabbit after Intravenous injection of 50 uCi after 6 hr; format: ADME, organism-based, Muscle tissue; settings: in vivo; procedure, shortened: as §1
Oryctolagus cuniculus [20] = test: Biodistribution pattern of [123I]- ligand was evaluated in right ventricular muscle of anesthetized rabbit after Intravenous injection of 50 uCi after 30 min; format: ADME, organism-based, Muscle tissue; settings: in vivo, 0.5 h; procedure, shortened: as §2
Oryctolagus cuniculus [21] = test: Cerebral biodistribution pattern of [123I]- ligand was evaluated in hypothalamus of anesthetized rabbit after Intravenous injection of 50 uCi after 1 hr; format: ADME, organism-based; settings: in vivo; procedure, shortened: as §2
Oryctolagus cuniculus [22] = test: […] biodistribution pattern of [123I]- ligand was evaluated in kidney of anesthetized rabbit after Intravenous injection of 50 uCi after 2 hr; format: ADME, organism-based; settings: in vivo; procedure, shortened: as §2
Oryctolagus cuniculus [23] = test: Biodistribution pattern of [123I]- ligand was evaluated in lung of anesthetized rabbit after Intravenous injection of 50 uCi after 5 min; format: ADME, organism-based; settings: in vivo; procedure, shortened: as §1
Oryctolagus cuniculus [24] = test: Biodistribution pattern of [123I]- ligand was evaluated in spleen of anesthetized rabbit after Intravenous injection of 50 uCi after 4 hr; format: ADME, organism-based; settings: in vivo; procedure, shortened: as §2
Oryctolagus cuniculus [25] = test: Cerebral biodistribution pattern of [123I]- ligand was evaluated in thalamus of anesthetized rabbit after Intravenous injection of 50 uCi after 6 hr; format: ADME, organism-based; settings: in vivo
Procedure, shortened: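 Male New Zealand white rabbits (2.5–3.5 kg) anesthetized with xylazine 5 mg/kg plus ketamine 30 mg/kg im; 50 uCi radioligand (specific activity > 5000 Ci/mmol) given iv via ear vein. Euthanized by pentobarbital 200 mg/kg im at set times up to 24 h (n = 3/time point). Brain regions weighed and gamma-counted, decay-corrected, expressed as % ID x kg body weight/g tissue, mean ± SEM.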

Oryctolagus cuniculus [26] = test: Cerebral biodistribution pattern of [123I]- ligand was evaluated in hypothalamus of anesthetized rabbit after Intravenous injection of 50 uCi after 5 min; format: ADME, organism-based; settings: in vivo; procedure, shortened: as §2
Oryctolagus cuniculus [27] = test: Cerebral biodistribution pattern of [123I]- ligand was evaluated in hypothalamus of anesthetized rabbit after Intravenous injection of 50 uCi after 4 hr; format: ADME, organism-based; settings: in vivo; procedure, shortened: as §2
Oryctolagus cuniculus [28] = test: Cerebral biodistribution pattern of [123I]- ligand was evaluated in striatum of anesthetized rabbit after Intravenous injection of 50 uCi after 2 hr; format: ADME, organism-based; settings: in vivo; procedure, shortened: as §2
Oryctolagus cuniculus [29] = test: Cerebral biodistribution pattern of [123I]- ligand was evaluated in thalamus of anesthetized rabbit after Intravenous injection of 50 uCi after 4 hr; format: ADME, organism-based; settings: in vivo; procedure, shortened: as §2
Oryctolagus cuniculus [30] = test: Biodistribution pattern of [123I]- ligand was evaluated in right ventricular muscle of anesthetized rabbit after Intravenous injection of 50 uCi after 24 hr; format: ADME, organism-based, Muscle tissue; settings: in vivo; procedure, shortened: as §2
Oryctolagus cuniculus [31] = test: […] biodistribution pattern of [123I]- ligand was evaluated in kidney of anesthetized rabbit after Intravenous injection of 50 uCi after 24 hr; format: ADME, organism-based; settings: in vivo; procedure, shortened: as §2
Oryctolagus cuniculus [32] = test: Biodistribution pattern of [123I]- ligand was evaluated in kidney of anesthetized rabbit after Intravenous injection of 50 uCi after 30 min; format: ADME, organism-based; settings: in vivo, 0.5 h; procedure, shortened: as §1
Oryctolagus cuniculus [33] = test: Cerebral biodistribution pattern of [123I]- ligand was evaluated in hypothalamus of anesthetized rabbit after Intravenous injection of 50 uCi after 30 min; format: ADME, organism-based; settings: in vivo, 0.5 h; procedure, shortened: as §2
Oryctolagus cuniculus [34] = test: Biodistribution pattern of [123I]- ligand was evaluated in kidney of anesthetized rabbit after Intravenous injection of 50 uCi after 4 hr; format: ADME, organism-based; settings: in vivo; procedure, shortened: as §1
Oryctolagus cuniculus [35] = test: Biodistribution pattern of [123I]- ligand was evaluated in kidney of anesthetized rabbit after Intravenous injection of 50 uCi after 5 min; format: ADME, organism-based; settings: in vivo; procedure, shortened: as §1
Oryctolagus cuniculus [36] = test: Biodistribution pattern of [123I]- ligand was evaluated in fat of anesthetized rabbit after Intravenous injection of 50 uCi after 5 min; format: ADME, organism-based, Adipose tissue; settings: in vivo; procedure, shortened: as §1

Compound: CC(C)(/C=C/I)NC[C@H](O)COc1cccc2[nH]c3ccccc3c12
- ID x kg of body weight/g of tissue (Oryctolagus cuniculus [1]): 0.04%
- ID x kg of body weight/g of tissue (Oryctolagus cuniculus [2]): 0.02%
- ID x kg of body weight/g of tissue (Oryctolagus cuniculus [3]): < 1.74%
- ID x kg of body weight/g of tissue (Oryctolagus cuniculus [4]): 0.2%
- ID x kg of body weight/g of tissue (Oryctolagus cuniculus [5]): 0.05%
- ID x kg of body weight/g of tissue (Oryctolagus cuniculus [6]): 1.43%
- ID x kg of body weight/g of tissue (Oryctolagus cuniculus [7]): 0.05%
- ID x kg of body weight/g of tissue (Oryctolagus cuniculus [8]): < 0.13%
- ID x kg of body weight/g of tissue (Oryctolagus cuniculus [9]): 0.07%
- ID x kg of body weight/g of tissue (Oryctolagus cuniculus [10]): 0.06%
- ID x kg of body weight/g of tissue (Oryctolagus cuniculus [11]): 0.01%
- ID x kg of body weight/g of tissue (Oryctolagus cuniculus [12]): 0.05%
- ID x kg of body weight/g of tissue (Oryctolagus cuniculus [13]): 0.19%
- ID x kg of body weight/g of tissue (Oryctolagus cuniculus [14]): 0.03%
- ID x kg of body weight/g of tissue (Oryctolagus cuniculus [15]): 0.08%
- ID x kg of body weight/g of tissue (Oryctolagus cuniculus [16]): 0.03%
- ID x kg of body weight/g of tissue (Oryctolagus cuniculus [17]): 0.27%
- ID x kg of body weight/g of tissue (Oryctolagus cuniculus [18]): 0.04%
- ID x kg of body weight/g of tissue (Oryctolagus cuniculus [19]): 0.1%
- ID x kg of body weight/g of tissue (Oryctolagus cuniculus [20]): < 0.21%
- ID x kg of body weight/g of tissue (Oryctolagus cuniculus [21]): 0.06%
- ID x kg of body weight/g of tissue (Oryctolagus cuniculus [22]): 0.11%
- ID x kg of body weight/g of tissue (Oryctolagus cuniculus [23]): 5.75%
- ID x kg of body weight/g of tissue (Oryctolagus cuniculus [24]): 0.1%
- ID x kg of body weight/g of tissue (Oryctolagus cuniculus [25]): 0.03%
- ID x kg of body weight/g of tissue (Oryctolagus cuniculus [26]): 0.25%
- ID x kg of body weight/g of tissue (Oryctolagus cuniculus [27]): 0.03%
- ID x kg of body weight/g of tissue (Oryctolagus cuniculus [28]): 0.07%
- ID x kg of body weight/g of tissue (Oryctolagus cuniculus [29]): 0.03%
- ID x kg of body weight/g of tissue (Oryctolagus cuniculus [30]): 0.02%
- ID x kg of body weight/g of tissue (Oryctolagus cuniculus [31]): 0.02%
- ID x kg of body weight/g of tissue (Oryctolagus cuniculus [32]): < 0.29%
- ID x kg of body weight/g of tissue (Oryctolagus cuniculus [33]): 0.09%
- ID x kg of body weight/g of tissue (Oryctolagus cuniculus [34]): 0.05%
- ID x kg of body weight/g of tissue (Oryctolagus cuniculus [35]): 0.92%
- ID x kg of body weight/g of tissue (Oryctolagus cuniculus [36]): 0.008%

— ChEMBL document CHEMBL1129275, “Synthesis and in vitro and in vivo characteristics of an iodinated analogue of the beta-adrenoceptor antagonist carazolol” (J Med Chem, 1996)
